{"data": "Measurements gathered from unrelated publications", "read-out": "cell growth or viability", "note": "Protocols differ between the studies behind these lines."}
{"SMILES": "Cc1cccc(-n2ncc(Cl)c(Cl)c2=O)c1", "cell line": "NCI-H1975", "method": "resazurin", "time": "96 h", "measurement": "IC50", "value": "0.14 µM"}
{"SMILES": "Cc1ccc2c(CNCC3(N4CCCC4)COC3)c[nH]c2c1", "cell line": "T98G", "concentration": "30 µM", "time": "48 h", "measurement": "viability", "value": "98.5%"}
{"SMILES": "CNCCN(C)C(=O)Oc1c(Cl)c(C)nc(C)c1-c1ccc(Oc2ccc(OC(F)(F)F)cc2)cc1", "cell line": "HEK293", "measurement": "IC50", "value": "> 10 µM"}
{"SMILES": "Cc1cccc(-c2cccc(C)n2)n1.Cc1cccc(-c2cccc(C)n2)n1.F[P-](F)(F)(F)(F)F.F[P-](F)(F)(F)(F)F.[Ru+2].c1ccc2cc(-c3nc4c5cccnc5c5ncccc5c4[nH]3)ccc2c1", "cell line": "SK-MEL-28", "method": "resazurin", "setting": "dark", "measurement": "EC50", "value": "31.8 µM"}
{"SMILES": "N.N.[Cl][Pt][Cl]", "cell line": "HEK293", "method": "MTT", "time": "72 h", "measurement": "IC50", "value": "28.4 µM"}
{"SMILES": "Cc1cc(O)cc2c(C3CCN(CC4CCN(C(=O)/C=C/c5ccc(Cl)c(Cl)c5)CC4)CC3)c[nH]c12", "cell line": "HEK293", "measurement": "IC50", "value": "> 10 µM"}
{"SMILES": "O=S(=O)([O-])C(F)(F)F.OCc1ccnc(-c2cc(CO)ccn2)c1.[Ru+2].c1cc[cH-]c1.c1ccc(P(c2ccccc2)c2ccccc2)cc1", "cell line": "HEK293", "method": "MTT", "time": "48 h", "measurement": "IC50", "value": "6.7 µM"}
{"SMILES": "CCCCCCCSc1ccc(CC(C)NCC(O)c2cccc(Cl)c2)cc1 (stereo not drawn)", "cell line": "HEK293", "measurement": "IC50", "value": "> 10 µM"}
{"SMILES": "N.N.[Cl][Pt][Cl]", "cell line": "SK-MEL-28", "method": "resazurin", "setting": "dark", "measurement": "EC50", "value": "3.38 µM"}
{"SMILES": "Cc1c(C)c2c(c(C)c1O)CC[C@](C)(C(=O)NC1CCC(CN3CCC(c4c[nH]c5ccccc45)CC3)CC1)O2 (stereo partly drawn)", "cell line": "HEK293", "measurement": "IC50", "value": "> 10 µM"}
{"SMILES": "N.N.[Cl][Pt][Cl]", "cell line": "NCI-H1975", "method": "MTT", "time": "72 h", "measurement": "IC50", "value": "6 µM"}
{"SMILES": "Cc1cccc2[nH]cc(CNCC3(N4CCCC4)COC3)c12", "cell line": "T98G", "concentration": "30 µM", "time": "48 h", "measurement": "viability", "value": "60.1%"}
